97 compounds from ChEMBL document CHEMBL4513216, “Probing the Open Global Health Chemical Diversity Library for Multistage-Active Starting Points for Next-Generation Antimalarials” (ACS Infect Dis, 2020) can be followed below.

The data set is described as follows: Toxicity liver stage against HepG2, at 10uM. It counts as cell-based. Details: test concentration 10 uM, cell line HepG2-A16-CD81EGFP. Particulars: human, HepG2-A16-CD81EGFP cells; read-out: INHIBITION
The essentials: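 Uninfected HepG2-A16-CD81EGFP cells, 3 × 10^3 per well, 1536-well, plated on prespotted compound at 10 μM final, parasite-free screening media added to match infected plates; puromycin 10 μM positive, DMSO 0.5% negative; run in parallel with 48 h PbLuc assay at 37 °C, 5% CO2; viability by CellTiter-Glo luminescence, normalized to controls.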
As for `Cc1nc(CN2CCCC(N(C)CC3CCCC3)C2)no1` (configuration not stated), the cytotoxicity at 10 µM was -7.3%. As to `CS(=O)(=O)NC1CCN(C(=O)NCCc2ccccc2F)CC1`, the cytotoxicity at 10 µM is -3.83%. As to `O=C(CN1CCSCC1c1ccccc1)N1CCOCC1` (configuration not stated), the cytotoxicity at 10 µM was -5.88%. Under `NC(=O)N1CCC2(CCN(Cc3cccc(F)c3)CC2)CC1` stands -10.1%; under `Cc1cc(C(=O)N2CCn3cc(CN4CCOCC4)nc3C2)no1`, -75.7%. The figure for `CCOCCC(=O)N1CCc2cccc(S(=O)(=O)N3CCOCC3)c2C1` is -7.41%; for `Cc1cc(C)n(CC(C)NCCn2nc(C)c(Cl)c2C)n1` (configuration not stated) it is -5.44%. For `CSCC(=O)N1CCc2c(cnc(C)c2-c2noc(-c3cc[nH]n3)n2)C1`, the cytotoxicity at 10 µM is 1.87%. The figure for `CN(C)c1ccc(CC(=O)N2C[C@H](C3CC3)[C@@H](N)C2)cc1` is -3.97%; for `COC(=O)C1CN(Cc2ccn(-c3ccc(F)cc3)n2)C[C@@H](C)O1` (some centres not stated) it is -4.52%; for `COc1cc(N2C[C@H]3CCC[C@@H](CN(C)C)[C@H]3C2)ncn1` it is -78.3%. Under `O=C1CC(c2cccc(Cl)c2)c2snc(C(=O)O)c2N1` (configuration not stated) stands 2.91%. Under `O=S1(=O)CCC(N(CCc2ccc3c(c2)CCO3)C2CC2)C1` (configuration not stated) stands -0.532%; under `N#CC1(NC(=O)c2nccc3ccccc23)CCSCC1`, 8.8%; under `CC(=O)NCC(=O)N1CCN(CCN(C)C)c2ncccc2C1`, -104%. Take `CCN(c1cccc(F)c1)S(=O)(=O)c1cc(C(=O)O)cc2c1CCC2`: the cytotoxicity at 10 µM is 10.5%. Under `CCOCCNC(=O)c1cnc(Sc2nccn2C)c(Cl)c1` stands -44.6%. `Cc1ccc(CN2CCN(C)c3ncccc3C2)o1`: the cytotoxicity at 10 µM is -79.6%. Under `CC(=O)Nc1ccc(Oc2cc(C)nc(C3CCCNC3)c2)cc1` (configuration not stated) stands 2.58%; under `O=C(c1nc(Cc2c[nH]c3ccccc23)no1)N1CCCCC1`, 6.04%. The figure for `CNc1cccc(C2CCCN(C(=O)c3cccnc3)C2)n1` (configuration not stated) is -16.6%. Consider `COc1ccc(F)cc1C[S+]([O-])CC(=O)NCc1ccccc1` (configuration not stated), for which the cytotoxicity at 10 µM was -8.97%.

Take `CCCNS(=O)(=O)c1cnccc1N1CCN(C(C)C)CC1`: the cytotoxicity at 10 µM is -1.32%. With `CC(C)n1ccc(-c2cc(C(=O)N3CCN(C)CC3)c3ccccn23)n1`, the cytotoxicity at 10 µM was found to be 9.49%. The figure for `CNC(=O)C1CCCCN1C(=O)c1csc(-c2ccc(C)o2)n1` (configuration not stated) is 7.55%; for `CC(C)c1cc2c(O)nc(CSCC(=O)O)nc2s1` it is -4.61%. As to `COCCN1CCN(Cc2cnc(C)nc2)CC1`, the cytotoxicity at 10 µM was -22.8%. Take `NC(=O)CCN1CCc2onc(-c3ccccc3F)c2C1`: the cytotoxicity at 10 µM was 5.21%. The figure for `Cc1cc(C)nc(N2CCCC2c2cccnc2)n1` (configuration not stated) is 0.997%; for `O=C1NC(c2cccnc2)=NC12CCN(CCCc1ccccc1)CC2` it is 1.68%; for `CCCn1ccc2cc(NC(=O)NCCn3cnnc3CC)ccc21` it is 2.47%.

Consider `CC(c1nc(C2CC2)no1)N1CCN(Cc2noc(C3CC3)n2)CC1` (configuration not stated), for which the cytotoxicity at 10 µM stood at 4.63%. The figure for `Cc1nc(CN(C)S(=O)(=O)c2ccc(F)cc2Br)no1` is -6.26%; for `Cc1cc(C)nc(Nc2nccnc2C2CCCN(CCO)C2)n1` (configuration not stated) it is -0.0399%.

On to `CC(C)NC(=O)CNC(C)COc1ccccc1` (configuration not stated), for which the cytotoxicity at 10 µM is -5.66%.

Take `c1coc(CN2CCn3c(CN4CCOCC4)nnc3C2)c1`: the cytotoxicity at 10 µM was 9.1%. Under `O=C(NCCn1ccnc1)N1CCCC1c1ccsc1` (configuration not stated) stands -6.05%; under `NCC(=O)N1CCC(c2ccnc(Nc3cc(C(F)(F)F)ccn3)n2)C1` (configuration not stated), 9.83%; under `COc1ccc(CNC[C@H]2COCc3nc4cccnc4n32)cc1`, -0.61%.

With `CCOC1CCCN(C(=O)CCOc2ccc(C)cc2OC)C1` (configuration not stated), the cytotoxicity at 10 µM is -9.22%. Under `Cc1nc(CN2C[C@@H]3CN(C(=O)c4ccncc4)C[C@@H]3C2)cs1` stands -108%; under `CCNC(=O)[C@@H]1C[C@H](NC(=O)Cn2ccnc2)CN1Cc1ccsc1`, 5.89%; under `CC(C(=O)N(Cc1ccc(C#N)cc1)CC(F)(F)F)S(C)(=O)=O` (configuration not stated), -2.6%. Under `Cc1ccc(-c2nnc(CN3CCc4cnc(C)nc4C3)o2)cc1` stands -6.95%; under `CC(=O)N1CCNCC1c1cccc(C(=O)N(C)C)c1` (configuration not stated), 4.45%. The figure for `N#Cc1cccc(N2CC3(CCN(C(=O)c4ccnnc4)C3)CC2=O)c1` (configuration not stated) is 2.64%.

Turning to `CC(C)N(C)Cc1cnc2n1CCN(S(=O)(=O)c1ccccc1)C2`, the cytotoxicity at 10 µM was -1.72%. The figure for `CC(C)NC(=O)CS(=O)(=O)c1cc2c(cc1Cl)OCCO2` is -2.46%; for `CN1[C@@H](CCC(=O)NCc2ccc(F)cc2)CNC(=O)[C@H]2NCC[C@H]21` it is 7.6%; for `CC(C)(C)OC(=O)N1CCn2c(nnc2C2CCCNC2)C1` (configuration not stated) it is -1.58%. Under `Cc1cc(OCC(=O)NS(=O)(=O)c2c(C)noc2C)ccc1Cl` stands -2.07%; under `O=C(c1cccnc1)N1CCN(CC2CC2)c2ncccc2C1`, 2%; under `Cc1oc(-c2ccco2)nc1CC(=O)N1CCN(CC(C)(C)O)CC1`, 0.626%. Under `CCN(C)c1ncnc2c1CCN(C(=O)c1ccno1)CC2` stands -10%; under `COc1cccc(CN2CCOC(Cn3nc(C)cc3C)C2)c1` (configuration not stated), 7.83%; under `COc1ccc(CN(Cc2cncn2C)CC2CCCO2)cc1` (configuration not stated), -4.47%. With `NC(=O)c1c(NC(=O)CCC(=O)O)sc2c1CCc1ccccc1-2`, the cytotoxicity at 10 µM was -1.99%. The figure for `O=C1CCNc2cc3c(cc2CN1Cc1ccco1)OCO3` is 6.36%; for `Cn1cncc1-c1nnc([C@H]2CCN(CC3CCCCC3)C2)o1` it is -4.65%. With `Cc1ccc(NC(=O)C2CSCN2C(=O)c2cnn(C)c2)c(C)c1` (configuration not stated), the cytotoxicity at 10 µM was -3.97%. For `Cn1ccnc1SCCNC1CCN(c2ncccn2)CC1`, the cytotoxicity at 10 µM was -7.63%.

As to `CC(=O)NCC(=O)NC1CCc2nccn2C1` (configuration not stated), the cytotoxicity at 10 µM was -6.99%.

With `N#Cc1cc(F)ccc1NCC1CCS(=O)(=O)CC1`, the cytotoxicity at 10 µM is 2.02%. Under `CC(=O)NC[C@]1(O)CCN(C(=O)c2ccc3c(c2)CCC3)C[C@H]1O` stands 1.75%; under `O=C(CC1CC1)N1CCc2ncc(Cn3cncn3)n2CC1`, -71.6%; under `Cc1cc(CN2C[C@@H]3COC[C@]3(c3nnc(C)o3)C2)no1`, -2.11%. Turning to `O=c1[nH]nc2c(S(=O)(=O)N3CCN(c4ccc(F)cc4)CC3)cccn12`, the cytotoxicity at 10 µM was found to be 11.8%. Take `CCS(=O)(=O)Nc1ccn(Cc2cccc(Cl)c2)n1`: the cytotoxicity at 10 µM is -4.49%. Under `CN(C)c1cc(CNC(=O)c2cn(-c3ccc(F)cc3)nn2)ccn1` stands 11.5%; under `NC(=O)C(CNC(=O)CCc1ccsc1)Cc1ccc(F)cc1` (configuration not stated), 21.2%. Consider `Cc1cn2c(n1)CCC(NC(=O)c1ccc(S(C)(=O)=O)o1)C2` (configuration not stated), for which the cytotoxicity at 10 µM was -6.92%. Under `COCCN1CCN(CC(=O)NC2(C#N)CCCC2)CC1C` (configuration not stated) stands 10.7%. Under `COc1ccc(N(C(=O)c2ccc(C)nc2)C(C)C)cc1F` stands -3.17%. Under `CS(=O)(=O)N1CCO[C@@H]2CN(Cc3ccncc3)C[C@@H]2C1` stands 4.5%; under `COCCn1c(CN2CCCO2)cnc1S(=O)(=O)CC1CCCCC1`, -8.62%. `COCC(=O)N1Cc2nccn2CC(Cn2ncccc2=O)C1` (configuration not stated): the cytotoxicity at 10 µM came out at 5.23%.

For the compound `Cc1cccc(CC(=O)Nc2cccnc2N2CCC(CO)CC2)c1`, the cytotoxicity at 10 µM was -2.23%. Under `CCN1CCC2(COCc3cnc(NCC4CC4)nc32)C1` (configuration not stated) stands -12.9%; under `O=C(NCC1CCCO1)c1cc(-c2cccnc2)c2cnccc2n1` (configuration not stated), 15.2%. The figure for `CCOc1ccc(C(F)(F)F)cc1NC(=O)N1CCC(C(N)=O)CC1` is 0.425%; for `COc1c(C)cnc(CN(C)C(=O)Nc2ccc3c(c2)CCO3)c1C` it is -0.921%. As for `CC(NCc1cccc(Cl)c1)c1ccc(OCC(=O)NC2CC2)cc1` (configuration not stated), the cytotoxicity at 10 µM is -12.2%. With `COc1ccc(OC)c(Sc2ncccc2C(=O)NCC2CC2)c1`, the cytotoxicity at 10 µM is 20.7%. The figure for `CCNC(=O)CNC(=O)c1nc(C2CC2)n(-c2ccccc2Cl)n1` is 5.91%.

As for `c1ccc(C2CN(C3CC3)CC3(CCN(Cc4cscn4)CC3)C2)cc1` (configuration not stated), the cytotoxicity at 10 µM came to 5.58%. For the compound `CCc1cc(N2CCC(Nc3ccc4nnc(C)n4n3)CC2)ncn1`, the cytotoxicity at 10 µM was 4.69%.

On to `CCOCCC(=O)NC(c1noc(C)n1)c1ccccc1F` (configuration not stated), for which the cytotoxicity at 10 µM was 0.101%. As to `Cc1ncn(CCNC(=O)Nc2ccc(F)c(Cl)c2)c(=O)c1C`, the cytotoxicity at 10 µM is -2.93%. Under `CCN(C)CC(=O)N1CCCC(c2nnc(CN3CCOCC3)n2C)C1` (configuration not stated) stands -8.28%.

For the compound `O=C(c1cnccn1)N1CCN(Cc2csc(-c3ccccc3)n2)CC1`, the cytotoxicity at 10 µM is -3.32%. With `CN(C)c1ncccc1CNC(=O)N1CCCC1c1cccs1` (configuration not stated), the cytotoxicity at 10 µM is -12%. In the case of `COCC1COCCC12CCN(CCc1ccccc1)CC2` (configuration not stated), the cytotoxicity at 10 µM is -26%.

As to `CC(=O)N1CCN(c2cc(CCN)nc(C3CC3)n2)CC1`, the cytotoxicity at 10 µM is -26.2%. On to `CN1CC(=O)N(c2ccccc2)CC12CCN(C(=O)c1cccs1)C2` (configuration not stated), for which the cytotoxicity at 10 µM was -79.3%. Regarding `CN1CCC(O)(CNCc2ccc(F)c(C(F)(F)F)c2)CC1`, the cytotoxicity at 10 µM was 3.08%. As to `C/C(=C\c1ccco1)CN(C)C(C)Cc1ccccn1` (configuration not stated), the cytotoxicity at 10 µM is 1.89%. For the compound `Cc1nn(C)c(C)c1C1CCCN1c1ncnc2sccc12` (configuration not stated), the cytotoxicity at 10 µM was 44.1%.
